Bioassay records (PubChem)
IMP-1 inhibitor: blocks Pseudomonas aeruginosa IMP-1 metallo-beta-lactamase. 290,000 tested, 0.45% active. AID 1556. inhibition, % at 5.6 µM. purified IMP-1, nitrocefin hydrolysis, epi-absorbance fluorescence;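 active = inhibition above the mean plus 3 SD of all compounds in the same screening run, cut at about 4.5% in these data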;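 also: 0% = IMP-1 with DMSO and 100% = DMSO wells lacking enzyme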
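Material – recombinant IMP-1 enzyme, purified · Amount – IMP-1 0.2 nM before substrate addition · Medium – HEPES buffer pH 7.1 with ZnSO4 and Brij 35 · Timing – 25 °C, 15 min preincubation, 25 min reaction · Measured by – plate fluorescence quenching by hydrolysis product, ex 480/em 530 nm · Read-out – percent enzyme inhibition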
Fh CTSL1 inh: cathepsin L1 inhibition, PFM18AAP counter-screen | AID 1906 | inhibition, % at 5.96 µM | recombinant F. hepatica cathepsin L1, Z-Leu-Arg-MCA fluorescence | 300,000 tested, 0.49% active;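 active = inhibition above the mean of all tested compounds plus 3 SD, set per screening campaign, cut at about 17% in these data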;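 also: 0% = plate median of test compound wells and 100% = 1 µM Z-Phe-Ala-diazomethylketone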
pCIP destab: compounds decreasing mouse p/CIP protein stability | Q05BA5 | F442A p/CIP-EGFP cells, EGFP fluorescence, 16 h | decrease of EGFP signal, % at 10 µM | 290,000 tested, 0.01% active;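 active = EGFP signal decrease of at least 30% at 10 µM or well 3 SD below plate mean, unless failing retest; inactive = the rest, including hits failing retest or dose response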
VIM-2 inhibitor: inhibitors of Pseudomonas aeruginosa VIM-2 metallo-beta-lactamase. purified VIM-2, nitrocefin hydrolysis, epi-absorbance fluorescence. inhibition, % at 5.6 µM. 290,000 tested, 0.89% active. AID 1527;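 active = inhibition above the mean of all tested compounds plus 3 SD, cutoff set per screening run, cut at about 7.5% in these data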;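 also: red hydrolysis product quenches plate fluorescence so inhibitors raise well fluorescence; 0% = enzyme with DMSO and 100% = DMSO without enzyme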
SUMO HTRF inh: SUMOylation inhibition | P63279 | HTRF SUMOylation assay, SAE1/SAE2 + UBC9, in vitro | inhibition, % at 35 µM | 290,000 tested, 0.36% active; in the data active = inhibition above about 50%, passing the limit was not always enough
T cell modulator: T cell immune modulation candidate; 2C CD8+ T cell-vesicle binding, flow cytometry; stronger effect = lower value; response (vesicle binding), % at 7 µM; 330,000 tested, 0.068% active;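 active = response, share of CD8 T cells binding vesicles, and their 90th percentile fluorescence all below set limits, cut at about 80% in these data, passing the limit was not always enough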;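 also: values below 100% mean blocked vesicle binding to the CD8+ T cells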
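Assay system: 2C TCR transgenic mouse naive CD8+ T cells, MACS-purified | Read-out: CD8+ gate FL2 mean fluorescence as % of same-row positive control | Signal: High-throughput flow cytometry with anti-B7-1 and anti-CD8 staining | Timing: Binding step 1.5 h, 37 °C, antibody labelling 20 min, ice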
The depositor's hits bear a star; i = inactive; · = no result shown. The list is not random: actives were taken first. Their share in the collection is about 1.9%.

SMILES	IMP-1 inhibitor	Fh CTSL1 inh	pCIP destab	VIM-2 inhibitor	SUMO HTRF inh	T cell modulator
O=C(N/N=C/C=C/c1ccccc1)c1cccc(Br)c1	-2	18*	-14	-1	2	385
Oc1ccc(Cl)cc1CNc1ccc(Br)cn1	-1	-5	3	0	-2	i
Cc1ccc(NC(=O)COC(=O)Cc2ccsc2)cc1S(=O)(=O)N1CCOCC1	-2	-17	0	-2	-15	91
CN(Cc1ccco1)C(=O)c1cc2c(s1)-c1ccc(Cl)cc1S(=O)(=O)C2	-2	0	-8	3	53	162
O=C(Cc1ccccc1F)N1CCN(S(=O)(=O)c2ccc(Cl)cc2)CC1	·	·	·	·	·	318
Oc1cccc(/C=N/Nc2cc(N3CCCC3)nc(N3CCCC3)n2)c1	-3	10	6	-3	93*	147
NC(=S)NC1CCS(=O)(=O)C1 (stereo not given)	-2	24*	3	-2	-4	911
O=C(OCC(=O)N1CCc2ccccc21)c1ccccc1F	-3	2	-4	2	9	635
CCC(=O)N1N=C(c2c(-c3ccccc3)c3cc(Cl)ccc3[nH]c2=O)CC1c1ccco1 (stereo not given)	-2	1	-15	-3	54*	267
CN1CCN(c2ccc(NC(=O)c3cc([N+](=O)[O-])ccc3N3CCOCC3)cc2)CC1	-2	9	0	12*	16	0
CCN(CC)C(=O)CSc1nnc(SC(C)C(=O)NC2CC2)s1 (stereo not given)	·	·	·	·	·	562
CN(C)/C=N/C1=C(C#N)C(c2ccc(Br)cc2)c2ccc3ccccc3c2O1 (stereo not given)	6.1*	-1	-5	-2	8	212
Cc1ccc(Cn2c(SCC(=O)NCC3CCCO3)nc3c2c(=O)n(C)c(=O)n3C)cc1 (stereo not given)	-2	9	-12	-1	26	101
CN(C)c1ccc(/C=N\Nc2ccccn2)cc1	-3	3	0	0	-7	219
Cc1nc2nc(CCNS(=O)(=O)c3ccc(Cl)cc3)cn2nc1C	2	30*	-15	0	39	490
O=C(CCCn1nnnc1CN1CCOCC1)N1CCC(c2ccccc2Cl)C1 (stereo not given)	-4	13	-30	-1	16	175
O=C(O)c1cccc(S(=O)(=O)NNc2ccccc2C(F)(F)F)c1	25*	-1	12	0	-4	357
O=[N+]([O-])c1ccccc1-c1ccc(/C=N/n2cnnc2)o1	-3	5	-2	3	9	·
O=C(O)CC/C(=C\c1ccccc1[N+](=O)[O-])c1nc2ccccc2s1	-2	3	-9	8.8*	-2	306
COc1ccc(/C=C(\C#N)C(=O)OCC(=O)NCc2ccccc2Cl)cc1	-1	-5	-1	-4	55*	476
C=CCOc1ccc(/C=N/N2C(=O)C(CC(=O)Nc3ccc(F)cc3F)SC2=NC)cc1 (stereo not given)	-4	2	-9	-3	3	247
CCCOc1cccc(C(=O)NC(=S)Nc2ccc(N3CCN(C)CC3)cc2)c1	0	-2	11	12*	7	137
COc1ccc(Cn2nnnc2C(c2cccs2)N2CCCCCC2)cc1 (stereo not given)	-2	4	-8	-2	-12	52*
O=C(c1ccco1)N(CCC(c1ccccc1)c1ccco1)Cc1ccco1 (stereo not given)	-2	26*	-22	-1	25	870
COc1ccccc1OCCn1cc(/C=N/NC(N)=S)c2ccccc21	-1	95*	8	-2	9	339
SMILES	IMP-1 inhibitor	Fh CTSL1 inh	pCIP destab	VIM-2 inhibitor	SUMO HTRF inh	T cell modulator
c1nnc2c3c4c(sc3ncn12)CCCC4	-3	·	15	-3	-12	·
CCc1ccccc1Nc1nc(-c2cccnc2)cs1	-1	1	10	1	-6	102
CC(C)C(C(=O)O)N1C(=O)/C(=C/C=C/c2ccco2)SC1=S (stereo not given)	5.8*	8	-24	-1	76*	491
CC(=O)Nc1cc(C)nn1-c1nc(C)cc(C)n1	0	3	0	9.3*	10	304
CN1CCN(C(=O)CCN2C(=O)/C(=C/c3cccc(Br)c3)SC2=S)CC1	5.5*	9	-7	1	-8	318
CCNc1nc(C)nc2c1oc1ccccc12	-1	3	6	4	-11	106
COc1ccc(C(=O)N/N=C(\C)c2ccc3c(c2)C2C=CCC2C(c2ccccc2)N3)cc1 (stereo not given)	-1	-1	-1	-4	16	266
CCOc1c(C#N)c(C#N)c2nc(C)cc(C)n12	-1	0	3	3	11	269
Cc1ccc(-n2ncc3c2CC(C)(C)CC3NC(=O)c2ccncc2)cc1 (stereo not given)	-1	2	2	-2	13	353
COc1ccc(Cl)cc1C(=O)NCCCn1ccnc1	3	-1	-3	6	1	236
Cc1ccn2c(=O)c(C(=O)NCCCN3CCCCC3C)c(O)nc2c1 (stereo not given)	-2	0	-6	0	11	346
CS(=O)(=O)c1ccc(C(=O)NNC(=O)c2ccccc2-n2cccc2)cc1	·	·	·	·	·	650
Cc1ccc(C(=O)C(OC(=O)CNC(=O)c2ccc(Cl)cc2)c2ccccc2)cc1 (stereo not given)	-2	20*	-10	-2	-11	435
CC(=O)Nc1ccc(Nc2c3c4c(cccc4n(C)c2=O)C(=O)c2ccccc2-3)cc1	0	5	1	-1	-4	118
COc1cc(-c2nnc3sc(-c4ccncc4)nn23)cc(OC)c1OC	·	-2	·	·	·	173
CC(C)CN(CCNC(=O)CN1C(=O)COc2ccc(S(=O)(=O)N3CCC(C)CC3)cc21)CC(C)C	-4	20*	4	-4	3	770
Oc1oc(-c2ccco2)nc1C=Nc1cccc(Cl)c1	-1	37*	-7	-2	25	321
COCCCn1c(C(=O)N2CC(C)OC(C)C2)cc2c(=O)n3ccccc3nc21 (stereo not given)	-1	1	-2	2	54*	385
O=C(Nc1ccc2c(c1)CCCN2C(=O)c1ccccc1)c1ccccc1	-2	2	-8	-1	9	251
COc1ccc(S(=O)(=O)N2CCCCC2)cc1NC(=O)CCNC(=O)c1ccc(Cl)cc1	·	·	·	·	·	293
COc1ccc2cc(C(=O)C3CCCN(C(=O)c4cc5nc(C)cc(C)n5n4)C3)ccc2c1 (stereo not given)	-2	2	0	-3	24	801
O=C(NC12CC3CC(CC(C3)C1)C2)OCCNC1CCCCC1	4.5*	-1	6	0	6	350
Cc1nn(C)cc1-c1n[nH]c(=S)n1-c1ccc(Cl)cc1	-3	-1	-1	9.2*	5	288
CCCc1nc2sc(C(=O)OCC)c(N)c2c2c1COC(C)(C)C2	6.2*	-2	-10	-1	23	311
